Twelve molecules from ChEMBL document CHEMBL1914360, “Synthesis and anticancer activity of 5'-chloromethylphosphonates of 3'-azido-3'-deoxythymidine (AZT)” (Bioorg Med Chem, 2011) can be followed below.

In brackets after ≈: the same amount, converted by molar mass.

The subject of one data set is KB. The experiment in a line: Cytotoxicity against human KB cells assessed as cell survival after 72 hrs by sulforhodamine B colorimetric assay. In kind it is functional, cell-based. A digest of the protocol: (§1)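 SRB protein-stain assay: KB cells grown in RPMI 1640 and MCF-7 in DMEM, each with 10% FBS, 1% L-glutamine and 1% penicillin/streptomycin, at 37 °C. About 10,000 cells per well were left 24 h, then exposed 72 h to six concentrations ([…]), with DMSO ≤0.1%. Cells were TCA-fixed 1 h at 4 °C and stained 30 min at RT. OD was read at 490 nm, survival taken as % of untreated control, and each experiment run three times.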
Background: In SRB staining, fixed cells bind dye roughly in proportion to their protein.

The next data set has as its system MCF7. The experiment in a line: Cytotoxicity against human MCF7 cells assessed as cell survival after 72 hrs by sulforhodamine B colorimetric assay. As to conditions: MCF7, 72 h. In kind it is functional, cell-based. A digest of the protocol: as §1
The test system of a further data set is Caco-2. The experiment in a line: Cytotoxicity against human Caco2 cells at 100 uM. To be noted: caco-2, 100 µM. In kind it is cell-based. A digest of the protocol:
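Caco-2 monolayers were exposed for 2 h to compound at 100 µM in transport medium (HBSS with 10 mM HEPES, pH 7.4). This served as a pre-check before transport studies. Monolayer integrity was checked by TEER before and after the experiments.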

Data set [1] is described as follows: Apparent permeability from apical to basolateral side of the human Caco2 cells at 100 uM after 30 mins by HPLC method. As to conditions: Caco-2. In kind it is ADME, cell-based. A digest of the protocol:
(§2)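 Caco-2 monolayers grown on polycarbonate membranes (0.4 µm pores) and used 21 days post-seeding; only monolayers with TEER above 800 Ω·cm² were used. Cells washed and pre-incubated 30 min at 37 °C. Compound at 100 µM in HBSS with 10 mM HEPES, pH 7.4, added to the donor side; shaken at 37 °C. Acceptor sampled every 15 min and analysed by HPLC. Papp reported as mean ± SD, n = 3.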
In general terms: Caco-2 monolayers are a common model of the intestinal barrier.

Data set [2] is described as follows: Apparent permeability from basolateral to apical side of the human Caco2 cells at 100 uM after 30 mins by HPLC method. As to conditions: Caco-2. In kind it is ADME, cell-based. A digest of the protocol:
as §2

Data set [3] in a line: Oral bioavailability in human. In kind it is ADME, organism-based. As to conditions: in vivo.

With `Nc1ccn([C@@H]2O[C@H](CO)[C@@H](O)[C@@H]2O)c(=O)n1` [CYTARABINE], the IC50 (usually the concentration that gives 50% inhibition) in the data set on KB was determined as 0.99 µg/mL (≈ 4.07 µM); in the data set with MCF7, 0.93 µg/mL (≈ 3.82 µM).

For `Cc1cn([C@H]2C[C@H](N=[N+]=[N-])[C@@H](COP(=O)(CCl)NCCc3ccccc3)O2)c(=O)[nH]c1=O` (some centres not stated), the IC50 with KB and in the data set with MCF7 was over 100 µg/mL each time.

`Cc1cn([C@H]2C[C@H](N=[N+]=[N-])[C@@H](COP(=O)(CCl)NCCc3c[nH]c4ccccc34)O2)c(=O)[nH]c1=O` (some centres not stated): the IC50 in the data set with KB is 80 µg/mL (≈ 153 µM); in the data set on MCF7, over 100 µg/mL.

As to `Cc1cn([C@H]2C[C@H](N=[N+]=[N-])[C@@H](COP(=O)(CCl)NC(C)C)O2)c(=O)[nH]c1=O` (some centres not stated), the IC50 in the data set on KB came out at 12.1 µg/mL (≈ 28.8 µM); with MCF7 it was 12.8 µg/mL (≈ 30.4 µM). Further, the Activity entry in the data set on Caco-2 is reported as “Non-toxic”. For the same molecule, in data set [1], the Papp A→B (as a rule, how fast a substance crosses the layer from the apical side) at 0.5 h, 100 µM amounted to 3.36 ×10⁻⁶ cm/s. Moreover, in data set [2], the Papp B→A – broadly, how fast a substance crosses the layer from the basolateral side – at 0.5 h, 100 µM was found to be 18 ×10⁻⁶ cm/s.

Turning to `CCN(CC)P(=O)(CCl)OC[C@H]1O[C@@H](n2cc(C)c(=O)[nH]c2=O)C[C@@H]1N=[N+]=[N-]` (some centres not stated), the values for the IC50 in the data set with KB and in the data set on MCF7 were 85 µg/mL (≈ 195 µM) and 67 µg/mL (≈ 154 µM), respectively.

Take `CCCNP(=O)(CCl)OC[C@H]1O[C@@H](n2cc(C)c(=O)[nH]c2=O)C[C@@H]1N=[N+]=[N-]` (some centres not stated): the IC50 in the data set with KB was determined as 5.8 µg/mL (≈ 13.8 µM); in the data set on MCF7, 3.7 µg/mL (≈ 8.79 µM). In addition, the Activity result in the data set with Caco-2 was “Non-toxic”. The Papp A→B at 0.5 h, 100 µM in data set [1] turned out to be 3.22 ×10⁻⁶ cm/s. In addition, the Papp B→A at 0.5 h, 100 µM in data set [2] was found to be 16.1 ×10⁻⁶ cm/s.

In the case of `C=CCNP(=O)(CCl)OC[C@H]1O[C@@H](n2cc(C)c(=O)[nH]c2=O)C[C@@H]1N=[N+]=[N-]` (some centres not stated), the results for the IC50 with KB and in the data set with MCF7 were 47 µg/mL (≈ 112 µM) and 34 µg/mL (≈ 81.2 µM), respectively.

In the case of `Cc1cn([C@H]2C[C@H](N=[N+]=[N-])[C@@H](CO)O2)c(=O)[nH]c1=O` [ZIDOVUDINE], the figures for the IC50 in the data set with KB and with MCF7 were 3.12 µg/mL (≈ 11.7 µM) and 2.6 µg/mL (≈ 9.73 µM), respectively. For the same molecule, the Papp A→B at 0.5 h, 100 µM in data set [1] was 2.85 ×10⁻⁶ cm/s. Also, the bioavailability (in general, dose-corrected exposure relative to a reference, in per cent) in data set [3] stood at 63%.

On to `CCNP(=O)(CCl)OC[C@H]1O[C@@H](n2cc(C)c(=O)[nH]c2=O)C[C@@H]1N=[N+]=[N-]` (some centres not stated), for which the IC50 with KB and with MCF7 was over 100 µg/mL throughout.

`CCCCNP(=O)(CCl)OC[C@H]1O[C@@H](n2cc(C)c(=O)[nH]c2=O)C[C@@H]1N=[N+]=[N-]` (some centres not stated): the IC50 was determined as 77 µg/mL (≈ 177 µM) in the data set with KB and 82 µg/mL (≈ 189 µM) with MCF7.

Turning to `CNP(=O)(CCl)OC[C@H]1O[C@@H](n2cc(C)c(=O)[nH]c2=O)C[C@@H]1N=[N+]=[N-]` (some centres not stated), the half-inhibitory concentration (IC50) turned out to be 52 µg/mL (≈ 132 µM) with KB and 63.2 µg/mL (≈ 161 µM) with MCF7.

`Cc1cn([C@H]2C[C@H](N=[N+]=[N-])[C@@H](COP(=O)(CCl)N(C)C)O2)c(=O)[nH]c1=O` (some centres not stated): the IC50 with KB turned out to be 65 µg/mL (≈ 160 µM); in the data set on MCF7 it was 22.8 µg/mL (≈ 56.1 µM).
